# Compounds with a hit are over-represented: about 1.3% of the library has one in this group of screens.
# EP2 mod = EP2 receptor (human) modulation; AID 940; actives 0.83% (n = 260,000); induction, % at 25 µM; P43116; EP2-expressing cells, cAMP HTRF FRET, PGE2 co-stimulation;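 active = compounds whose cAMP rise, as percent of the full-agonist control response, exceeds 60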;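 note: rat C6 glioma line stably carrying human EP2 under a CMV promoter; the protocol text gives 20 µM as final concentration; 100% = response of wells given 1 µM PGE2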
# NR2E3 ag-1 = agonists of human NR2E3 nuclear receptor | actives 0.35% (n = 360,000) | AID 602229 | CHO-S Gal4-NCOR/VP16-NR2E3 two-hybrid, luciferase | inhibition of corepressor binding, % at 3.98 µM;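 active = inhibition above the mean of all tested compounds plus 3 SD, cut at about 70% in these data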;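 note: 0% = DMSO with NR2E3 transfected cells and 100% = cells lacking NR2E3 construct; higher means lower luciferase signal from less NR2E3 corepressor binding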
# GASC-1 inh = human JMJD2C demethylase inhibition; Q9H3R0; GST-JMJD2C(1-420) H3K9me3 demethylation, DELFIA europium; inhibition, % at 2.35 µM; actives 0.069% (n = 330,000); AID 2099;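 active = more than half of a compound's replicate wells show inhibition beyond 50%, single wells judged on their own value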;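 note: signal counts dimethyl H3K9 product captured on neutravidin plate; 0% = median of DMSO wells and 100% = 0.3 times that DMSO median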
# EP2 antag = inhibitors of human EP2 prostaglandin E2 receptor; inhibition, % at 25 µM; P43116; C6 glioma cells expressing human EP2, cAMP TR-FRET; cells stimulated with saturating PGE2; actives 0.52% (n = 260,000);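 active = percent inhibition above 40 after rounding to a whole number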;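 note: rat C6 glioma host cells with rolipram phosphodiesterase inhibitor present; the protocol text gives 20 µM as final concentration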
# Furin inhibitor = human furin inhibition | inhibition, % at 20 µM or 30 µM | P09958 | actives 0.061% (n = 220,000) | AID 463115 | purified furin, fluorogenic substrate cleavage; in the data active = inhibition above about 25%
# Target sequence (P09958 108-714 limits assumed): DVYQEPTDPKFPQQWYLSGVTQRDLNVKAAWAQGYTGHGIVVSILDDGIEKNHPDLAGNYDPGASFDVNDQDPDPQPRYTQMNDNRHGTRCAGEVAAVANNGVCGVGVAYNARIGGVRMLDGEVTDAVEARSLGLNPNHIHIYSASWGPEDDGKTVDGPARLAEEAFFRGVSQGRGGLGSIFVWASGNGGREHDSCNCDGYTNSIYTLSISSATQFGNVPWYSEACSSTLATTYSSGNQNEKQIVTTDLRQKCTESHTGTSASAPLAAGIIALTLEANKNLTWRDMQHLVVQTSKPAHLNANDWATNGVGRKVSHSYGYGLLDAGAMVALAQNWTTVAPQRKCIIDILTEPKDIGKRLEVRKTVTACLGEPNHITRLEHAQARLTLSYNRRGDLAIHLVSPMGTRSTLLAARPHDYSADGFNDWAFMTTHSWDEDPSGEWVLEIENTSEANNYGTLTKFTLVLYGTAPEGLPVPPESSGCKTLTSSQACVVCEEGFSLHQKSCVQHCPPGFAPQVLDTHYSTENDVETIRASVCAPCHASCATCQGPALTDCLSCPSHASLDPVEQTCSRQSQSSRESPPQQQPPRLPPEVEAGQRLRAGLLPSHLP
# NR2E3 ag-2 = activates human photoreceptor nuclear receptor NR2E3 | actives 0.12% (n = 320,000) | inhibition of corepressor binding, % at 4.78 µM | GST-NR2E3/biotin-RetCOR TR-FRET, 1536-well;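 active = percent inhibition above the cutoff of mean plus 3 SD of all tested compounds, set per screening campaign, cut at about 20% in these data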;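 note: 0% = DMSO wells and 100% = biotin wells as full block of FRET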
#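 Test system: GST-NR2E3 and biotin-RetCOR proteins | Quantity: 1.35 nM GST-tagged NR2E3 final | Medium: Tris pH 7.5 | Also added: 7 nM biotin-RetCOR | Dosing: Compound at 4.8 µM, single dose | Timing: 5 h at 4 °C | Detection: Time-resolved FRET | Read-out basis: Percent inhibition | Benchmarks: Biotin wells as high control, 0.6% DMSO wells as low control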
# NR2E3 ag conf = NR2E3 agonism confirmed in two-hybrid assay; shares compounds with NR2E3 ag-1; inhibition, % at 3.98 µM; actives 51% (n = 2,300); CHO-S mammalian two-hybrid NR2E3-NCOR, luciferase luminescence;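 active = average inhibition above a cutoff equal to the mean inhibition of all tested compounds plus one SD, cut at about 70% in these data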;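 note: 0% = DMSO in NR2E3 cells and 100% = DMSO in cells lacking NR2E3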
# VP16 counter = GAL4-VP16 reporter inhibition in NR2E3 agonist counterscreen | AID 624379 | actives 29% (n = 2,300) | shares compounds with NR2E3 ag-1 | inhibition, % at 3.98 µM | CHO-S GAL4-VP16 luciferase reporter, luminescence;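 active = mean inhibition above a cutoff equal to the average over all tested compounds plus one standard deviation, cut at about 70% in these data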;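 note: luciferase from a UAS reporter driven by GAL4-VP16 transactivation; 0% = DMSO with VP16-transfected cells and 100% = DMSO with cells lacking VP16; higher means less reporter light so more repression of VP16 activity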
# Starred values were filed as active, the others as inactive; . = no result shown.
SMILES,EP2 mod,NR2E3 ag-1,GASC-1 inh,EP2 antag,Furin inhibitor,NR2E3 ag-2,NR2E3 ag conf,VP16 counter
CCn1ncc(/C=C/C(=O)Nc2c(C)nn(Cc3ccc(Cl)cc3Cl)c2C)c1C,-17.6,50.2,-1.5,9.8,-9.8,-3.1,32.0,40.3
O=C(CSc1nccc(-c2ccc(F)cc2)n1)Nc1ccccn1,7.3,.,.,8.0,.,.,.,.
O=C(c1cc(S(=O)(=O)N2CCOCC2)ccc1Cl)N1CCC(Cc2ccccc2)CC1,.,57.0,1.5,.,.,-1.9,26.7,7.1
COc1ccccc1N1CCN(C(=O)Cn2nc(C)n3c(cc4ccsc43)c2=O)CC1,-8.8,.,.,.,.,.,.,.
N#Cc1ccc(Nc2nc(NCc3ccccc3)nc3ccsc23)cc1,.,-50.9,.,.,.,.,.,.
CC1C(=O)N(Cc2cn(CC3CCCCC3)nn2)CCS(=O)(=O)N1Cc1ccc(-c2ccc(Cl)cc2)cc1 (stereo unspecified),.,59.0,.,.,.,.,32.4,34.4
Cc1cccc2cc(CN(C(=S)NC3CCCCC3)C3CCCC3)c(=O)[nH]c12,22.2,.,.,8.0,.,.,.,.
COC(=O)C1C(=O)C2=C(CC1C)Nc1ccccc1NC2c1ccc(N(C)C)cc1 (stereo unspecified),-4.0,.,.,4.6,.,.,.,.
COc1cccc(CN(C)C(=O)c2cccc(S(=O)(=O)N3CCN(c4ccc(F)cc4)CC3)c2)c1OC,.,64.1,-2.4,.,.,4.0,79.4*,69.3
CC(C)(C)NC(=O)CSc1nc2ccccc2n1Cc1c(F)cccc1Cl,46.7,.,.,3.9,.,.,.,.
CN(C)c1ccc(/C=C/c2ccc3c4ccccc4ccc3[n+]2-c2ccccc2)cc1,-49.9,100.7*,.,18.5,-18.1,.,99.0*,89.8*
CC1=[N+](C)c2c(ccc3cccnc23)C1(C)C,10.9,92.3*,.,15.2,-22.7,.,98.8*,84.6*
CCOc1ccc(S(=O)(=O)n2cnc3cc(C)c(C)cc32)cc1,-35.5,65.8,-15.4,11.8,-4.2,1.4,83.3*,76.0*
CCN(CC)S(=O)(=O)c1ccc(NC(=O)Nc2cccc(C(F)(F)F)c2)cc1,-44.1,69.7,5.6,10.0,-10.9,2.2,74.7*,41.9
CC(=O)Nc1ccc(S(=O)(=O)NCCSCc2ccccc2Cl)cc1,-50.7,71.0*,9.7,4.5,-16.5,4.1,82.1*,64.6
O=S(=O)(Nc1cccc2cccnc12)c1ccccc1,.,85.8*,-32.4,.,.,-0.1,18.1,3.6
COc1ccc(S(=O)(=O)Nc2nccc(C)n2)cc1,-4.8,.,.,9.1,.,.,.,.
COc1ccc(Nc2nc(N3CCCC3)c3ccccc3n2)cc1,-29.1,50.9,-5.7,19.8,-6.2,7.0,50.5,29.8
COc1ccc(Cl)cc1Cn1c(C)c(C(=O)NCc2cccc([N+](=O)[O-])c2)sc1=O,.,54.3,.,.,.,.,24.0,4.8
O=C(Nc1nccs1)c1ccc(S(=O)(=O)NCC2CCCCC2)cc1,-40.7,58.2,1.8,11.1,-27.1,-0.2,59.3,65.1
CN(C(=O)OC(C)(C)C)c1ccc(-c2nc3ccccc3s2)cc1,.,89.1*,3.8,11.4,.,1.7,85.5*,77.5*
O=c1[nH]c(N2CCCC2)nc2c1CCN(Cc1ccc3nccnc3c1)C2,-8.5,.,.,.,.,.,.,.
CCn1c2ccccc2c2cc(CN3CCc4c(nc(C)[nH]c4=O)C3)ccc21,-23.8,.,.,4.5,.,.,.,.
COc1ccccc1-n1c(SCC(=O)N2CCC(C)CC2)nnc1-c1ccccc1,16.4,.,.,18.8,.,.,.,.
CN1c2ccccc2C(O)=C(C(=S)Nc2ccc(F)c(Cl)c2)S1(=O)=O,-9.3,49.4,4.5,11.1,-5.3,-3.3,88.3*,58.5
Cc1ccc(Cl)cc1N1CCN(C(=O)CN(C2CCCCC2)S(C)(=O)=O)CC1,-45.0,52.7,5.7,9.0,-10.2,3.1,61.2,61.2
O=C(C1=C(O)C(=O)N(Cc2ccco2)C1c1cccc(O)c1)c1ccco1 (stereo unspecified),.,7.3,13.8,.,.,3.9,.,.
COc1ccc(C(=O)Cn2c(C(C)=O)nc3ccccc32)cc1,.,63.0,.,.,.,.,15.1,7.8
Brc1ccc(N/N=C(/N=Nc2nn[nH]n2)c2ccccc2)cc1,-31.2,72.1*,.,0.8,-11.9,0.1,94.2*,35.3
CNc1snc(C)c1C(=O)OCC(=O)c1ccc(OC)c(F)c1,.,53.0,1.7,.,.,2.9,56.7,49.8
